From ChEMBL document CHEMBL1275408, “A chemical genomic screen in Saccharomyces cerevisiae reveals a role for diphthamidation of translation elongation factor 2 in inhibition of protein synthesis by sordarin” (2008)
Active and inactive are the calls of the source. The calls are words filed in the database; no cut-off is given here.

Columns and labels:
[1] = tested on: Saccharomyces cerevisiae; experiment: Antifungal activity against Saccharomyces cerevisiae BY4741 harboring AMS1 YGL156W mutant gene by spectrophotometry; format: functional
Procedure, shortened: (§1)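 Screen of BY4741 KanMX4 deletion strains pre-grown 3 days at 28°C in YPD with G418 (150 mg/liter), then pinned into liquid SC containing GM193663. The sensitivity screen used 2 ng/ml; the resistance screen used 62.5 ng/ml, with validation at 62.5, 125 and 500 ng/ml. OD595 was read every 24 h over 5 days at 28°C. Growth was scored relative to wild type and to drug-free controls. Retests were at least in duplicate.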

[2] = tested on: Saccharomyces cerevisiae; experiment: Antifungal activity against Saccharomyces cerevisiae BY4741 harboring CPR6 YLR216C mutant gene by spectrophotometry; format: functional; procedure, shortened: as §1
[3] = tested on: Saccharomyces cerevisiae; experiment: Antifungal activity against Saccharomyces cerevisiae BY4741 harboring DIA4 YHR011W mutant gene by spectrophotometry; format: functional; procedure, shortened: as §1
[4] = tested on: Saccharomyces cerevisiae; experiment: Antifungal activity against Saccharomyces cerevisiae BY4741 harboring QRI5 YLR204W mutant gene by spectrophotometry; format: functional
Procedure, shortened: (§2)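 Haploid MATa BY4741 KanMX4 deletion strains pinned from frozen stocks into YPD + G418 (150 mg/liter), grown 3 days at 28°C to confluence, then pin-replicated into SC liquid with no drug or sordarin derivative GM193663 (2 ng/ml sensitivity; 62.5 ng/ml resistance). 28°C, OD595 read every 24 h for 5 days; growth scored relative to wild type on same plate and to untreated mutant.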

[5] = tested on: Saccharomyces cerevisiae; experiment: Antifungal activity against Saccharomyces cerevisiae BY4741 harboring BAP2 YBR068C mutant gene by spectrophotometry; format: functional; procedure, shortened: as §1
[6] = tested on: Saccharomyces cerevisiae; experiment: Antifungal activity against Saccharomyces cerevisiae BY4741 harboring GGC1 YDL198C mutant gene by spectrophotometry; format: functional; procedure, shortened: as §1
[7] = tested on: Saccharomyces cerevisiae; experiment: Antifungal activity against Saccharomyces cerevisiae BY4741 harboring ARO3 YDR035W mutant gene by spectrophotometry; format: functional; procedure, shortened: as §1
[8] = tested on: Saccharomyces cerevisiae; experiment: Antifungal activity against Saccharomyces cerevisiae BY4741 harboring SER1 YOR184W mutant gene by spectrophotometry; format: functional; procedure, shortened: as §2
[9] = tested on: Saccharomyces cerevisiae; experiment: Antifungal activity against Saccharomyces cerevisiae BY4741 harboring BEM2 YER155C mutant gene by spectrophotometry; format: functional; procedure, shortened: as §1
[10] = tested on: Saccharomyces cerevisiae; experiment: Antifungal activity against Saccharomyces cerevisiae BY4741 harboring SEM1 YDR363W-A mutant gene by spectrophotometry; format: functional; procedure, shortened: as §2
[11] = tested on: Saccharomyces cerevisiae; experiment: Antifungal activity against Saccharomyces cerevisiae BY4741 harboring DSK2 YMR276W mutant gene by spectrophotometry; format: functional; procedure, shortened: as §1
[12] = tested on: Saccharomyces cerevisiae; experiment: Antifungal activity against Saccharomyces cerevisiae BY4741 harboring GRR1 YJR090C mutant gene by spectrophotometry; format: functional; procedure, shortened: as §1
[13] = tested on: Saccharomyces cerevisiae; experiment: Antifungal activity against Saccharomyces cerevisiae BY4741 harboring PRE9 YGR135W mutant gene by spectrophotometry; format: functional; procedure, shortened: as §2
[14] = tested on: Saccharomyces cerevisiae; experiment: Antifungal activity against Saccharomyces cerevisiae BY4741 harboring DOC1 YGL240W mutant gene by spectrophotometry; format: functional; procedure, shortened: as §1
[15] = tested on: Saccharomyces cerevisiae; experiment: Antifungal activity against Saccharomyces cerevisiae BY4741 harboring NAT3 YPR131C mutant gene by spectrophotometry; format: functional; procedure, shortened: as §2
[16] = tested on: Saccharomyces cerevisiae; experiment: Antifungal activity against Saccharomyces cerevisiae BY4741 harboring PTP3 YER075C mutant gene by spectrophotometry; format: functional; procedure, shortened: as §2
[17] = tested on: Saccharomyces cerevisiae; experiment: Antifungal activity against Saccharomyces cerevisiae BY4741 harboring MSR1 YHR091C mutant gene by spectrophotometry; format: functional; procedure, shortened: as §2
[18] = tested on: Saccharomyces cerevisiae; experiment: Antifungal activity against Saccharomyces cerevisiae BY4741 harboring MRPL11 YDL202W mutant gene by spectrophotometry; format: functional; procedure, shortened: as §2
[19] = tested on: Saccharomyces cerevisiae; experiment: Antifungal activity against Saccharomyces cerevisiae BY4741 harboring MRPL37 YBR268W mutant gene by spectrophotometry; format: functional; procedure, shortened: as §2
[20] = tested on: Saccharomyces cerevisiae; experiment: Antifungal activity against Saccharomyces cerevisiae BY4741 harboring RPS11A YDR025W mutant gene by spectrophotometry; format: functional; procedure, shortened: as §2
[21] = tested on: Saccharomyces cerevisiae; experiment: Antifungal activity against Saccharomyces cerevisiae BY4741 harboring RPL12B YDR418W mutant gene by spectrophotometry; format: functional; procedure, shortened: as §2
[22] = tested on: Saccharomyces cerevisiae; experiment: Antifungal activity against Saccharomyces cerevisiae BY4741 harboring CNM67 YNL225C mutant gene assessed as reduction in fungal growth at 2 ng/ml by spectrophotometry; format: functional, organism-based
Procedure, shortened: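 Haploid BY4741 KanMX4 deletion strains pre-grown in YPD with G418 (150 mg/liter) for 3 days at 28°C. They were then pin-replicated into liquid SC with sordarin derivative GM193663 at 2 ng/ml, or without drug. Plates were incubated at 28°C and OD595 read every 24 h for 5 days. Growth was scored against wild type on the same plate and against the drug-free mutant. Hits were retested at least in duplicate.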

[23] = tested on: Saccharomyces cerevisiae; experiment: Antifungal activity against Saccharomyces cerevisiae BY4741 harboring YBL100C mutation assessed as reduction in fungal growth at 2 ng/ml by spectrophotometry; format: functional, organism-based
Procedure, shortened: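 Deletion strains (BY4741 background) pre-grown 3 days at 28°C in YPD + G418 (150 mg/liter), then pin-replicated into SC liquid containing 2 ng/ml GM193663 or no drug. 28°C, OD595 every 24 h over 5 days; growth scored against wild type on same plate and against drug-free mutant control; hits retested at least in duplicate at 2 ng/ml.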

[24] = tested on: Saccharomyces cerevisiae; experiment: Antifungal activity against Saccharomyces cerevisiae BY4741 harboring deletion mutation in dph5 gene at 100 ng/ml by plate assay; format: functional, organism-based
Procedure, shortened: (§3)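 Spot test on solid SC glucose plates with or without 100 ng/ml sordarin. Drops of 10^5 cells plus 10-fold serial dilutions of each dph deletion strain were spotted alongside the parental strain. Plates were incubated at 28°C for 6 days and imaged every 24 h.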

[25] = tested on: Saccharomyces cerevisiae; experiment: Antifungal activity against Saccharomyces cerevisiae BY4741 harboring deletion mutation in dph2 gene at 100 ng/ml by plate assay; format: functional, organism-based; procedure, shortened: as §3
[26] = tested on: Saccharomyces cerevisiae; experiment: Antifungal activity against Saccharomyces cerevisiae BY4741 harboring YDR042C mutation in unknown gene by spectrophotometry; format: functional
Procedure, shortened: (§4)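 Deletion strains from the nonessential haploid MATa BY4741 collection (KanMX4 replacement) were grown in YPD with G418 at 28°C for 3 days, then pinned into liquid SC with or without sordarin derivative GM193663 (2 ng/ml for sensitivity, 62.5 ng/ml for resistance). Cultures were kept at 28°C and read at OD595 every 24 h for 5 days. Growth was scored against wild type on the same plate and against the drug-free control. Hits were retested at least in duplicate.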

[27] = tested on: Saccharomyces cerevisiae; experiment: Antifungal activity against Saccharomyces cerevisiae BY4741 harboring MRH1 YDR033W mutant gene by spectrophotometry; format: functional; procedure, shortened: as §1
[28] = tested on: Saccharomyces cerevisiae; experiment: Antifungal activity against Saccharomyces cerevisiae BY4741 harboring DLT1 YMR126C mutant gene by spectrophotometry; format: functional; procedure, shortened: as §1
[29] = tested on: Saccharomyces cerevisiae; experiment: Antifungal activity against Saccharomyces cerevisiae BY4741 harboring YMR141C mutation in unknown gene by spectrophotometry; format: functional; procedure, shortened: as §4
[30] = tested on: Saccharomyces cerevisiae; experiment: Antifungal activity against Saccharomyces cerevisiae BY4741 harboring YKL098W mutation in unknown gene by spectrophotometry; format: functional; procedure, shortened: as §4
[31] = tested on: Saccharomyces cerevisiae; experiment: Antifungal activity against Saccharomyces cerevisiae BY4741 harboring YSC83 YHR017W mutant gene by spectrophotometry; format: functional; procedure, shortened: as §4
[32] = tested on: Saccharomyces cerevisiae; experiment: Antifungal activity against Saccharomyces cerevisiae BY4741 harboring YDR008C mutation by spectrophotometry; format: functional; procedure, shortened: as §2
[33] = tested on: Saccharomyces cerevisiae; experiment: Antifungal activity against Saccharomyces cerevisiae BY4741 harboring YBR141C mutation in unknown gene by spectrophotometry; format: functional; procedure, shortened: as §2
[34] = tested on: Saccharomyces cerevisiae; experiment: Antifungal activity against Saccharomyces cerevisiae BY4741 harboring SCS22 YBL091C-A mutant gene by spectrophotometry; format: functional; procedure, shortened: as §2

For `CO[C@H]1[C@@H](O)[C@H](O)[C@H](OC[C@@]23C[C@@H]4[C@H](C)CC[C@H]4[C@@]4(C=O)CC2C=C(C(C)C)[C@@]34C(=O)O)O[C@@H]1C` [SORDARIN], the MIC [1] was greater than 0.125 µg/mL, the MIC [2] was greater than 0.125 µg/mL and the MIC [3] was greater than 0.0625 µg/mL. It also gave an MIC [4] greater than 0.125 µg/mL, an MIC [5] greater than 0.125 µg/mL and an MIC [6] greater than 0.5 µg/mL. The MIC [7] was greater than 0.5 µg/mL, the MIC [8] was greater than 0.5 µg/mL and the MIC [9] was greater than 0.5 µg/mL. It also gave an MIC [10] greater than 0.125 µg/mL, an MIC [11] greater than 0.5 µg/mL and an MIC [12] greater than 0.5 µg/mL. It also gave an MIC [13] greater than 0.5 µg/mL, an MIC [14] greater than 0.5 µg/mL and an MIC [15] greater than 0.0625 µg/mL. For the same compound, the MIC [16] was greater than 0.125 µg/mL, the MIC [17] was greater than 0.125 µg/mL and the MIC [18] was greater than 0.0625 µg/mL. It also gave an MIC [19] greater than 0.5 µg/mL, an MIC [20] greater than 0.0625 µg/mL and an MIC [21] greater than 0.5 µg/mL. For the same compound, the Activity [22] was “Active”, the Activity [23] was “Active” and the MIC [24] was “inactive”. For the same compound, the MIC [25] was “inactive”, the MIC [26] was greater than 0.125 µg/mL and the MIC [27] was greater than 0.125 µg/mL. The MIC [28] was greater than 0.125 µg/mL, the MIC [29] was greater than 0.5 µg/mL and the MIC [30] was greater than 0.5 µg/mL. For the same compound, the MIC [31] was greater than 0.5 µg/mL, the MIC [32] was greater than 0.5 µg/mL and the MIC [33] was greater than 0.5 µg/mL. The MIC [34] was greater than 0.5 µg/mL.
